Reference: ChEMBL document CHEMBL1811853, “Design and evaluation of 3-aminopyrazolopyridinone kinase inhibitors inspired by the natural product indirubin” (Bioorg Med Chem, 2011)

What was measured:
[1] = biological target: MAP kinase-activated protein kinase 2 (Homo sapiens, UniProt P49137); experiment: Inhibition of MAPKAPK2 at 30 uM by microfluidic mobility shift assay
Method in brief: (§1)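 Single-concentration screen, singlicate, 30 uM final (diluted from 1 mM DMSO solutions), fluorescently tagged peptide substrate appropriate to each kinase, ATP at apparent Km for each protein. Phosphorylated and unphosphorylated peptides separated electrophoretically; conversion is the phosphorylated peak area over the sum of both peaks. No-inhibitor and no-ATP controls; H89 reference on each plate.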

[2] = biological target: Ribosomal protein S6 kinase alpha-1 (Homo sapiens) (UniProt Q15418); experiment: Inhibition of RSK1 at 30 uM by microfluidic mobility shift assay; method in brief: as §1
Chain of Ribosomal protein S6 kinase alpha-1 (Homo sapiens) (Q15418 whole entry): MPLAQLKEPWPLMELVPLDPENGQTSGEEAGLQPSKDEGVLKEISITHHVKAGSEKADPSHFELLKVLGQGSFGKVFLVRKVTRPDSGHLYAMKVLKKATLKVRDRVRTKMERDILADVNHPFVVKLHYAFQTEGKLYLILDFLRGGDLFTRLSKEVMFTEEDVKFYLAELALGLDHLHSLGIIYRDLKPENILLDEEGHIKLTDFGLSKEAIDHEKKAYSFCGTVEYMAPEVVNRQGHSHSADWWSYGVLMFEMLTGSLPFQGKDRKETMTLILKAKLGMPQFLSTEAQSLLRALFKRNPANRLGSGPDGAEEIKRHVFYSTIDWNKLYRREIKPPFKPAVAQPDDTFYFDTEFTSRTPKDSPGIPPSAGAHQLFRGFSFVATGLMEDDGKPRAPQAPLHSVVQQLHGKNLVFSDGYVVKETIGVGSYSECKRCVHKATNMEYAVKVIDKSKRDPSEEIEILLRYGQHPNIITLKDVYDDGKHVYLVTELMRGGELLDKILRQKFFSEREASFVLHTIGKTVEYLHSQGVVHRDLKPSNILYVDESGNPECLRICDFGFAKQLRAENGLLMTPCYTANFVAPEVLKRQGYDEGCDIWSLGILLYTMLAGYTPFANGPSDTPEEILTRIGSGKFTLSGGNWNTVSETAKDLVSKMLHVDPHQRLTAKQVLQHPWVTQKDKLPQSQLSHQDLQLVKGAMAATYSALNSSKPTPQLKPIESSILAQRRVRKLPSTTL

[3] = biological target: T1, MAP kinase-activated protein kinase 5 (Homo sapiens) (UniProt Q8IW41); experiment: Inhibition of PRAK1 at 30 uM by microfluidic mobility shift assay; method in brief: as §1
T1 sequence (whole entry): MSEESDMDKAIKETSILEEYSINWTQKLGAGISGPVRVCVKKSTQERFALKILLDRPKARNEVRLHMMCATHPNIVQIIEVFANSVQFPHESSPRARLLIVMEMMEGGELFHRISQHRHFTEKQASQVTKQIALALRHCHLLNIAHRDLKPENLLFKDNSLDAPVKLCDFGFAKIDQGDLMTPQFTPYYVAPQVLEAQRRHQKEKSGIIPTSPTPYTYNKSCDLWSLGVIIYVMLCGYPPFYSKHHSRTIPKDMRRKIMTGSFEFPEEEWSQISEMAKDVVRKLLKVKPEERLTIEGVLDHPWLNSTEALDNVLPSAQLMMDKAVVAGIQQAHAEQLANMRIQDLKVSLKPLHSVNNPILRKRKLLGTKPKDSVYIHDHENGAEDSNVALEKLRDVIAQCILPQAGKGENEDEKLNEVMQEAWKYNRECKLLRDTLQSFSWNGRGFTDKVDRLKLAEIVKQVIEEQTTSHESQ

[4] = biological target: Mitogen-activated protein kinase 3 (Homo sapiens) (UniProt P27361); experiment: Inhibition of ERK1 at 30 uM by microfluidic mobility shift assay; method in brief: as §1
Chain of Mitogen-activated protein kinase 3 (Homo sapiens) (P27361 whole entry): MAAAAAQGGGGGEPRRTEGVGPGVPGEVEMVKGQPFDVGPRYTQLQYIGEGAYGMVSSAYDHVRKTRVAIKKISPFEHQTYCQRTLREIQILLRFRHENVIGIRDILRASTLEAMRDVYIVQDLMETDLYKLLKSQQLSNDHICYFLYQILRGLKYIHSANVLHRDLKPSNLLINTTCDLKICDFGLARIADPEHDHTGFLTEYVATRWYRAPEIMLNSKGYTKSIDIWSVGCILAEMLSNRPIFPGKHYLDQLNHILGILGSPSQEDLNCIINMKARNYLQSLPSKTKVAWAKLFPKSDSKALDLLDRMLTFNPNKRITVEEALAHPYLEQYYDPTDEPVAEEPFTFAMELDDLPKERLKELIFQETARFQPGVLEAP

[5] = biological target: T2, Serine/threonine-protein kinase D2 (Homo sapiens) (UniProt Q9BZL6); experiment: Inhibition of PKD2 at 30 uM by microfluidic mobility shift assay; method in brief: as §1
T2 sequence (whole entry): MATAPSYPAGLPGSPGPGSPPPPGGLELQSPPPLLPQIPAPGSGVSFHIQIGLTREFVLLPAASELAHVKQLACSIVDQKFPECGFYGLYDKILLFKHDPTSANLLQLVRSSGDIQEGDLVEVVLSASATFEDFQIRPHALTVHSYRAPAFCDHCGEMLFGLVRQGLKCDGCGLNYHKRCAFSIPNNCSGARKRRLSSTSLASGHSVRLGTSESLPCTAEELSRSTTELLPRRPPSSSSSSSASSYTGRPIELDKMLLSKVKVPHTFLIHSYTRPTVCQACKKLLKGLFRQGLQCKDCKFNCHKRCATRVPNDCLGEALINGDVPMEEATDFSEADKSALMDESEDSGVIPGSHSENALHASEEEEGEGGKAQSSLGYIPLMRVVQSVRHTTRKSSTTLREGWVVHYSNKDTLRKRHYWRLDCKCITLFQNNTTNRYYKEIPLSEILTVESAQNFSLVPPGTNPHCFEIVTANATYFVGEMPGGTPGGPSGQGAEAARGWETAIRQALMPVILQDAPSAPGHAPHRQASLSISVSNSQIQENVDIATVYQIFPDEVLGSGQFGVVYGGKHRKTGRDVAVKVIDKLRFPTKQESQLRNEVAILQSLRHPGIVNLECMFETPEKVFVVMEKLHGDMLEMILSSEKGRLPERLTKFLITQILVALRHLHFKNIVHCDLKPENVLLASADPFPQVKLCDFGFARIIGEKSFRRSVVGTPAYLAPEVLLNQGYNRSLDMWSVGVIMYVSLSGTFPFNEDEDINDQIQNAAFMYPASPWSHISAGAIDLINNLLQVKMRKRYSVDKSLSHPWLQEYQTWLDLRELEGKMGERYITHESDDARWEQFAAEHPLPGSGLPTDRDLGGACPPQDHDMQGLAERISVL

[6] = biological target: T3, Serine/threonine-protein kinase Chk1 (Homo sapiens) (UniProt O14757); experiment: Inhibition of CHK1 at 30 uM by microfluidic mobility shift assay; method in brief: as §1
T3 sequence (whole entry): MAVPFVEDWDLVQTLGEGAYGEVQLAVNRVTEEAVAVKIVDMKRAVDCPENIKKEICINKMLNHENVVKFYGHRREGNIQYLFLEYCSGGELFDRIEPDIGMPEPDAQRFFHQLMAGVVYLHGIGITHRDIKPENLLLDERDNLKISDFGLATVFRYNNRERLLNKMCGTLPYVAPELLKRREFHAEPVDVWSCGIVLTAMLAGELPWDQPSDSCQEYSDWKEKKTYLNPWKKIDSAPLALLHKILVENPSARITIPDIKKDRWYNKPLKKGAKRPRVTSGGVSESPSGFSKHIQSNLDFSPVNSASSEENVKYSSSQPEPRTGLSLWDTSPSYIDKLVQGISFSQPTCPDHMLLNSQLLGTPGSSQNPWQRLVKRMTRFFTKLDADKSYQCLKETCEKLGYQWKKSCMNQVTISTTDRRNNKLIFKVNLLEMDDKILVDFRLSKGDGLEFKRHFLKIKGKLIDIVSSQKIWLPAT

[7] = biological target: Tyrosine-protein kinase ABL1 (Homo sapiens, UniProt P00519); experiment: Inhibition of ABL at 30 uM by microfluidic mobility shift assay; method in brief: as §1
[8] = biological target: Tyrosine-protein kinase Fyn (Homo sapiens, UniProt P06241); experiment: Inhibition of FYN at 30 uM by microfluidic mobility shift assay; method in brief: as §1
Chain of Tyrosine-protein kinase Fyn (P06241 2-537 limits assumed): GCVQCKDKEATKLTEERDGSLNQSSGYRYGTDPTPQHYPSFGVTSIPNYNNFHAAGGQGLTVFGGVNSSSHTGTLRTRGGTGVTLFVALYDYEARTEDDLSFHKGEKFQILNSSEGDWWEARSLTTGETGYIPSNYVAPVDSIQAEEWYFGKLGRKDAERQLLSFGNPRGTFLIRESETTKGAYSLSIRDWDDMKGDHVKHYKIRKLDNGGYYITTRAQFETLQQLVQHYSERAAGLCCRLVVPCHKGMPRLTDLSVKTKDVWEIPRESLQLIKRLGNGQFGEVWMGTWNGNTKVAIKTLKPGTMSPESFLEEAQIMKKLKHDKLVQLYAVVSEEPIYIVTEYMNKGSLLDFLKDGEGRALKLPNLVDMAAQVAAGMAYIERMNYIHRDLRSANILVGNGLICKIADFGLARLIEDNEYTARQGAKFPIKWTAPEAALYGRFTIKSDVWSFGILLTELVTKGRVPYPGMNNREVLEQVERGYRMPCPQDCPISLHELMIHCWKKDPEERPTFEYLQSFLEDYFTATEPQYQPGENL

[9] = biological target: Tyrosine-protein kinase Lyn (Homo sapiens, UniProt P07948); experiment: Inhibition of LYN at 30 uM by microfluidic mobility shift assay; method in brief: as §1
Chain of Tyrosine-protein kinase Lyn (P07948 2-512 limits assumed): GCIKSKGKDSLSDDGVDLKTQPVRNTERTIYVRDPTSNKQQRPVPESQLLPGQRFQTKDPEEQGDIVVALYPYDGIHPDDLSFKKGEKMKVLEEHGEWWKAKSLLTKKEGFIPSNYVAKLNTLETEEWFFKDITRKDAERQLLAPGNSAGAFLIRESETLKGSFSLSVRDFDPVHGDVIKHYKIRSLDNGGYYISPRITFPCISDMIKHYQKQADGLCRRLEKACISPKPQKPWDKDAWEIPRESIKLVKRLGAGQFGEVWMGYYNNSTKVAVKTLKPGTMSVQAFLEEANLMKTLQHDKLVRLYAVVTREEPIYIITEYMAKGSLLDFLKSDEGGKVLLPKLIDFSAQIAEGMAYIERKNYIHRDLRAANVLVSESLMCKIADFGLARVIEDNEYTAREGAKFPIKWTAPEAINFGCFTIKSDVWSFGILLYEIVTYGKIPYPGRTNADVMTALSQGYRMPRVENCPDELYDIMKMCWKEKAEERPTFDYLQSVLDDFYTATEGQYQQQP

[10] = biological target: Tyrosine-protein kinase Lck (Homo sapiens, UniProt P06239); experiment: Inhibition of LCK at 30 uM by microfluidic mobility shift assay; method in brief: as §1
Chain of Tyrosine-protein kinase Lck (P06239 2-509 limits assumed): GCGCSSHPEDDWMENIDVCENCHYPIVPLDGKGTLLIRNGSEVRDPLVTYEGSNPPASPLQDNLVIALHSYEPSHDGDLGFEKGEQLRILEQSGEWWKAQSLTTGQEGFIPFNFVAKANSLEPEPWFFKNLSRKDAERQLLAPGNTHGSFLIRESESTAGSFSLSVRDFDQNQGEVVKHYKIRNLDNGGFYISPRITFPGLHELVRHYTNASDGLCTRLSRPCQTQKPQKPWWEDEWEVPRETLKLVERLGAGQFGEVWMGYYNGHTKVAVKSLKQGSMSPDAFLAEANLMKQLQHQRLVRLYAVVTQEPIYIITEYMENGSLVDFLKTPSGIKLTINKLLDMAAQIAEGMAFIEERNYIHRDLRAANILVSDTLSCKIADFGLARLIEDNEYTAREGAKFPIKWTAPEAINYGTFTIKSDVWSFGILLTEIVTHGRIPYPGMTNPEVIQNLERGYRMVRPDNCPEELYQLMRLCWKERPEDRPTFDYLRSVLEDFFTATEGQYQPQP

[11] = biological target: Proto-oncogene tyrosine-protein kinase Src (Homo sapiens, UniProt P12931); experiment: Inhibition of SRC at 30 uM by microfluidic mobility shift assay; method in brief: as §1
Chain of Proto-oncogene tyrosine-protein kinase Src (P12931 2-536 limits assumed): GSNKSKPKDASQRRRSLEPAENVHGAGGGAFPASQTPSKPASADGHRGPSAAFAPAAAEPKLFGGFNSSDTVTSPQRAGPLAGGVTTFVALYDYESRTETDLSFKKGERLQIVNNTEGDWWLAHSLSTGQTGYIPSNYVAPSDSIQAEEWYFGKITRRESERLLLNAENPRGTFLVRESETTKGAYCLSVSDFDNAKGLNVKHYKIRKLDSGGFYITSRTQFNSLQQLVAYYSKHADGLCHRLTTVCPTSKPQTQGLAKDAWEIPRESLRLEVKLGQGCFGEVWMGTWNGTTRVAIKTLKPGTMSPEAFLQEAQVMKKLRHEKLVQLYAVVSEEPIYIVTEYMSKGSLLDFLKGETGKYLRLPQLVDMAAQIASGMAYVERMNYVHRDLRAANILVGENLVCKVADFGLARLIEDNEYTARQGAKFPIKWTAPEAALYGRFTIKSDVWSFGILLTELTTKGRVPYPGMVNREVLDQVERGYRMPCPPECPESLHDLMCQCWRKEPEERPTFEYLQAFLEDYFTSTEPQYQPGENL

[12] = biological target: Mitogen-activated protein kinase 1 (Homo sapiens) (UniProt P28482); experiment: Inhibition of ERK2 at 30 uM by microfluidic mobility shift assay; method in brief: as §1
[13] = Inhibition of PKA at 30 uM by microfluidic mobility shift assay; method in brief: as §1
[14] = biological target: RAC-beta serine/threonine-protein kinase (Homo sapiens) (UniProt P31751); experiment: Inhibition of AKT2 at 30 uM by microfluidic mobility shift assay; method in brief: as §1
Chain of RAC-beta serine/threonine-protein kinase (Homo sapiens) (P31751 whole entry): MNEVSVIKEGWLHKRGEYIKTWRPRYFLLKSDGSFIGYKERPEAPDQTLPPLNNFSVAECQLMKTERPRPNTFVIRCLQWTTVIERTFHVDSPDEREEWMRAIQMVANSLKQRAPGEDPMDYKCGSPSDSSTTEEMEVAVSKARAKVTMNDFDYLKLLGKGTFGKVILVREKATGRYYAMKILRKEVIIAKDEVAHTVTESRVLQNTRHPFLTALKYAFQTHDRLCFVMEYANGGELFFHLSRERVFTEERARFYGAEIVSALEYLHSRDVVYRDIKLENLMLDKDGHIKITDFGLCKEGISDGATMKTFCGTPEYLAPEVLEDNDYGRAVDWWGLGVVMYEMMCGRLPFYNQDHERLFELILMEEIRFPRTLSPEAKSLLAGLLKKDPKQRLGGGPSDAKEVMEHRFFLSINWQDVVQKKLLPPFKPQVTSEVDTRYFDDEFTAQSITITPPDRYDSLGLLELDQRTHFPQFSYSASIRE

[15] = biological target: Mitogen-activated protein kinase 14 (Homo sapiens, UniProt Q16539); experiment: Inhibition of p38alpha at 30 uM by microfluidic mobility shift assay; method in brief: as §1
[16] = biological target: RAC-alpha serine/threonine-protein kinase (Homo sapiens) (UniProt P31749); experiment: Inhibition of AKT1 at 30 uM by microfluidic mobility shift assay; method in brief: as §1
[17] = biological target: Ribosomal protein S6 kinase alpha-5 (Homo sapiens) (UniProt O75582); experiment: Inhibition of MSK1 at 30 uM by microfluidic mobility shift assay; method in brief: as §1
Chain of Ribosomal protein S6 kinase alpha-5 (Homo sapiens) (O75582 whole entry, looked up): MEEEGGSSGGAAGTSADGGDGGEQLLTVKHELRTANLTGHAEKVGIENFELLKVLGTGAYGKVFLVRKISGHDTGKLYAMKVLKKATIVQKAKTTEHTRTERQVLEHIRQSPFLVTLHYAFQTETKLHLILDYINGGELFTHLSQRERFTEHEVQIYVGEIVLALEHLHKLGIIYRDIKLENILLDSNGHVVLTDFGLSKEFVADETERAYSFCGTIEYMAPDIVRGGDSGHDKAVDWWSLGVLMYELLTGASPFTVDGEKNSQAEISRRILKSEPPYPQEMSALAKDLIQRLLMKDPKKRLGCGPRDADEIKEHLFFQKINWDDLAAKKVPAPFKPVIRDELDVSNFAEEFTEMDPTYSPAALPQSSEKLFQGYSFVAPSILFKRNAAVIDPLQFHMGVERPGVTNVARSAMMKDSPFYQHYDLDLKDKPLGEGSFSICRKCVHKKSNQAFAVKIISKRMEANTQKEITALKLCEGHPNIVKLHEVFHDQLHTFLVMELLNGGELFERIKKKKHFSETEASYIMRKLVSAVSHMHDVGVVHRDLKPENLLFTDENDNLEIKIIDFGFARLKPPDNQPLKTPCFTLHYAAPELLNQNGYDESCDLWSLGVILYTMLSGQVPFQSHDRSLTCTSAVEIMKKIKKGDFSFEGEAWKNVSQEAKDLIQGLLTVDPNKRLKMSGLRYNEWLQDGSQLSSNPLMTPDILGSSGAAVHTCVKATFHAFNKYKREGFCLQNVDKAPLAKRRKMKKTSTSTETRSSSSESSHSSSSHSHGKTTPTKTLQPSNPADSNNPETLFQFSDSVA

Chain of MAP kinase-activated protein kinase 2 (P49137 whole entry, looked up): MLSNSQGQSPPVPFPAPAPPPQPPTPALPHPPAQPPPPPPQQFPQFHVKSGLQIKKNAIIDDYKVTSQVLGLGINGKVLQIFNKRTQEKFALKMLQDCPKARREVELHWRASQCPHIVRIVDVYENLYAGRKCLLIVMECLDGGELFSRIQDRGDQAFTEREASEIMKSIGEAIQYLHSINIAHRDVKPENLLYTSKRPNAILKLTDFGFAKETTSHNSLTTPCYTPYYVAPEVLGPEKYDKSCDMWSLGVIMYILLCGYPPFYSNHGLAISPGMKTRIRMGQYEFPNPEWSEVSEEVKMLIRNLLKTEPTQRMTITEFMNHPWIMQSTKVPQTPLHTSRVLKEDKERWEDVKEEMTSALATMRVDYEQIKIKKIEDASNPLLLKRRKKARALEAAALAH

Row | inhibition [1] [%] | inhibition [2] [%] | inhibition [3] [%] | inhibition [4] [%] | inhibition [5] [%] | inhibition [6] [%] | inhibition [7] [%] | inhibition [8] [%] | inhibition [9] [%] | inhibition [10] [%] | inhibition [11] [%] | inhibition [12] [%] | inhibition [13] [%] | inhibition [14] [%] | inhibition [15] [%] | inhibition [16] [%] | inhibition [17] [%] | Compound
1 | 40 | 11 | 12 | 19 | 26 | 9 | 37 | 24 | 39 | 34 | 46 | 14 | 35 | 8 | 3 | 7 | 36 | Nc1n[nH]c2cc(-c3cccnc3)[nH]c(=O)c12
2 | 0 |  | 4 | 4 | -4 | 5 | 15 | 7 | 16 | 12 | 17 | 7 | -6 | 11 | 7 | 4 | 0 | Cc1cc2c(c(NC(=O)Nc3ccccc3)nn2C)c(=O)[nH]1
3 | 4 | 19 | 4 | 0 | 15 | 52 | 99 | 99 | 100 | 100 | 99 | 7 | 2 | 10 | 85 | 3 | 12 | CN1CCN(c2ccc(-c3cc4nn(-c5ccccc5)c(N)c4c(=O)[nH]3)cc2)CC1
4 | 2 | -5 | 1 | 2 | 8 | 7 | -4 | 1 | 5 | 1 | 3 | 2 | 4 | 4 | 0 | 7 | 4 | Cc1cc2c(c(N)nn2C)c(N2CC[C@H](O)C2)n1
5 | 8 | 0 | 3 | 5 | 17 | 6 | 4 | 12 | 6 | 6 | 22 | 2 | 0 | 1 | 6 | 10 | 0 | Cn1nc2c3c(nc(-c4ccccc4)cc31)NCC(=O)N2
6 | 2 | -2 | 1 | 4 | 14 | 0 | 3 | 3 | -1 | -1 | 2 | 1 | 3 | 6 | -4 | 10 | 3 | COc1ccc(S(=O)(=O)Nc2nn(C)c3cc(C)[nH]c(=O)c23)c(OC)c1
7 | 37 | 8 | 11 | 19 | 14 | 25 | 26 | 26 | 22 | 22 | 32 | 13 | 7 | 4 | 7 | 8 | 9 | Cn1nc(N)c2c(=O)[nH]c(-c3ccccc3)cc21
8 | 5 | 16 | 6 | 3 | 13 | 16 | 20 | 15 | 8 | 10 | 20 | 4 | 3 | -1 | 3 | 4 | 0 | CC(=O)Nc1nn(C)c2cc(-c3ccc(N4CCN(C)CC4)cc3)[nH]c(=O)c12
9 | 47 | 22 | 6 | 19 | 25 | 27 | 21 | 23 | 26 | 22 | 30 | 22 | 7 | 1 | 2 | -5 | 2 | COc1cccc(-c2cc3c(c(N)nn3C)c(=O)[nH]2)c1
10 | 29 | 2 | 5 | -2 | 5 | -8 | 0 | -8 |  | -1 | 9 | 8 | -3 | 4 | 6 | 11 | 4 | Cc1cc2c(c(N)nn2C)c(=O)[nH]1
11 | 18 |  | 1 | 4 | 6 | 9 | 18 | 8 | 7 | 5 | 9 | 3 | 2 | 2 | 2 | -2 | 0 | Cc1nc(N)c2c(=O)[nH]c(C)cc2n1
